Activity calls are given as the source filed them. The rule behind the calls is not given here.
Assays:
[1] = target: T1, Protein deacetylase HDAC6 (Homo sapiens, UniProt Q9UBN7); assay: (§1) Inhibition of recombinant N-terminal GST-tagged human HDAC6 (1 to 1215 residues) expressed in baculovirus infected sf9 insect cells using p53 (379 to 382 residues) derived fluorogenic peptide RHKKAc as substrate preincubated for 5 to 10 mins followed by substrate addition and further incubated for 2 hrs by fluorescence assay
T1 sequence (Q9UBN7 whole entry): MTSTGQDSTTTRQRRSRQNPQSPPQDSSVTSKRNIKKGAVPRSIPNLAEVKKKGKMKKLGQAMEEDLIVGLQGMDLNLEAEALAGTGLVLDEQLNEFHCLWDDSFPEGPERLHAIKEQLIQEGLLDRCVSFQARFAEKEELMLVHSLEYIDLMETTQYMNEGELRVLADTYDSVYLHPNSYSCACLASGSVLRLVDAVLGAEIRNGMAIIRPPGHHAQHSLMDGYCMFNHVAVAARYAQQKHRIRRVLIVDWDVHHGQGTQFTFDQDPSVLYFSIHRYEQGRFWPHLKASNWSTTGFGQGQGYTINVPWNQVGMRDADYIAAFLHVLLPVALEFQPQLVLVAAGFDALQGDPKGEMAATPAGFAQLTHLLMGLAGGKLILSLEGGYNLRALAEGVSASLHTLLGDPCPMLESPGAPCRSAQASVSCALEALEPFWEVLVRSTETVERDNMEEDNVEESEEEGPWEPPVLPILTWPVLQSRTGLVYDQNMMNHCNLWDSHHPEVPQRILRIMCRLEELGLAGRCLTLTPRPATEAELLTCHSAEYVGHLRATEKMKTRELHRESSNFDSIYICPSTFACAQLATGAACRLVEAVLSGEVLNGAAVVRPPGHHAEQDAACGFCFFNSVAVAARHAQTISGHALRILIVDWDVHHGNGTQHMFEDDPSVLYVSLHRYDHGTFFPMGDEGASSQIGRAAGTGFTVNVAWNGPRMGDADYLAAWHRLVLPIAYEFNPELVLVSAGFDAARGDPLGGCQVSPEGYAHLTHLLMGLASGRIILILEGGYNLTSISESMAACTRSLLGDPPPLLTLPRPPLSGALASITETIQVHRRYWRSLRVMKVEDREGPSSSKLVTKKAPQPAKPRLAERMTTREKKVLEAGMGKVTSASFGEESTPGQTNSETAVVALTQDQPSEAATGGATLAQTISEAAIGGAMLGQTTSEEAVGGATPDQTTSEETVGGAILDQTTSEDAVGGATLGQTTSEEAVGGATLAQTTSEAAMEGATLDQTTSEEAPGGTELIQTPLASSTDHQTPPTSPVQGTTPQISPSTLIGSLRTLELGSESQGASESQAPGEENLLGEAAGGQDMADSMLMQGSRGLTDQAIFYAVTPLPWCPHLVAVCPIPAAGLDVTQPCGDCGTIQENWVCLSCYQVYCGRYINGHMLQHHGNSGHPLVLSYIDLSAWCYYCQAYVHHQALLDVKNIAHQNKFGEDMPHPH

Histone deacetylase 1 = Histone deacetylase 1 (Homo sapiens, UniProt Q13547); assay: as §1, with “full length C-terminal His/FLAG tagged” for “N-terminal GST-tagged”, “HDAC1” for “HDAC6”, “482” for “1215”
Homo sapiens [2] = organism: Homo sapiens; assay: Selectivity index, ratio of IC50 for recombinant full length C-terminal His/FLAG tagged human HDAC1 (1 to 482 residues) expressed in baculovirus infected sf9 insect cells using p53 (379 to 382 residues) derived fluorogenic peptide RHKKAc as substrate preincubated for 5 to 10 mins followed by …
Homo sapiens [3] = organism: Homo sapiens; assay: Selectivity index, ratio of IC50 for recombinant human full length C-terminal His/FLAG-tagged HDAC1 expressed in baculovirus infected Sf9 insect cells using fluorogenic HDAC as substrate measured after 30 mins by fluorescence based analysis to IC50 for recombinant human full length C-terminal […] expressed in baculovirus infected Sf9 insect cells using fluorogenic HDAC as substrate measured after 30 mins by fluorescence based analysis
[4] = target: T2, Protein deacetylase HDAC6 (Mus musculus) (UniProt Q9Z2V5); assay: Inhibition of HDAC6 in mouse SM1 cells assessed as increase in acetylated alpha-tubulin level at 5 to 10 uM after 24 hrs by Western blot analysis; type: cell-based
T2 sequence (whole entry): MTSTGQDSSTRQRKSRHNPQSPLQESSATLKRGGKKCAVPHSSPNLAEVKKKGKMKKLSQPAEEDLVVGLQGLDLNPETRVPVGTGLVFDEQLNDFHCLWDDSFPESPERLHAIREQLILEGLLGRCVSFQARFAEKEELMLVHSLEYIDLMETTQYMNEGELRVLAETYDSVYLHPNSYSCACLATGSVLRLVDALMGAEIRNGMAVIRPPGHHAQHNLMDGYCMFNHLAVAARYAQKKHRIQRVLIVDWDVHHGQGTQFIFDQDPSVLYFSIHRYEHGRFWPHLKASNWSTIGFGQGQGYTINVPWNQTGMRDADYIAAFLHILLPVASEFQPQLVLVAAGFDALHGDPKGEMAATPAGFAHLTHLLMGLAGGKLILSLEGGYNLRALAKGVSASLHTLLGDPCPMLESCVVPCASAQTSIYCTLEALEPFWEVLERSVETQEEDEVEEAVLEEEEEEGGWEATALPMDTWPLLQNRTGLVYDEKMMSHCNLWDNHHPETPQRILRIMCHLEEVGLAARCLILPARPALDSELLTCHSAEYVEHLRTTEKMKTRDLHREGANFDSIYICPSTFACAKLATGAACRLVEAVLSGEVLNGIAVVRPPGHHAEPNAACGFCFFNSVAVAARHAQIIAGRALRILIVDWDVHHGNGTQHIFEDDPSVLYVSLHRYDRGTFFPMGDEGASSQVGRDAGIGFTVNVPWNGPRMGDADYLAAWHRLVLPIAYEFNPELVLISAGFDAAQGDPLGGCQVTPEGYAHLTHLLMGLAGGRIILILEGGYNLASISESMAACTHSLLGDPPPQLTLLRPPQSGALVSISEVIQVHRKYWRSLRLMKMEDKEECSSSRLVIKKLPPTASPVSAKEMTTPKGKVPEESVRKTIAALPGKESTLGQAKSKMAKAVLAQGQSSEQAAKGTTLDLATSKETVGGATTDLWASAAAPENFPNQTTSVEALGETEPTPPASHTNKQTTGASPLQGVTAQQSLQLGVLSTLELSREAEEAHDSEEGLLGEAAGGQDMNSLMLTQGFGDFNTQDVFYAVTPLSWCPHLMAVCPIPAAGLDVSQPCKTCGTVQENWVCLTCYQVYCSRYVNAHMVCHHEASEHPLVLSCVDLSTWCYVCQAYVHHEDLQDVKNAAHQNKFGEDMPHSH

T-24 = assay: Induction of cell death in human T24 cells at 0.1 to 25 uM; type: cell-based; conditions: t-24, 25 µM
PC-3 = assay: Induction of cell death in human PC3 cells at 0.1 to 25 uM; type: cell-based; conditions: pc-3, 25 µM
5637 = assay: Induction of cell death in human 5637 cells at 0.1 to 25 uM; type: cell-based; conditions: human, 5637, 25 µM
[5] = Induction of apoptosis in mouse SM1 cells at 0.1 to 25 uM by caspase3/7 reagent based luminescence assay; type: cell-based
Outline: (§2)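 SM1 cells treated with HDAC inhibitors, with pan-HDACi and assay controls on every plate. ApoTox-Glo triplex readout: viability fluorescence 400Ex/505Em, cytotoxicity fluorescence 485Ex/520Em, then caspase 3/7 reagent read by luminescence for apoptosis.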

[6] = Induction of cell death in mouse SM1 cells at 0.1 to 25 uM; type: cell-based
[7] = Effect on cell viability in mouse SM1 cells up to 10 uM by ApoTox-Glo triplex assay; type: cell-based; outline: as §2
[8] = Cytotoxicity against mouse SM1 cells at 0.1 to 25 uM by ApoTox-Glo triplex assay; type: cell-based; outline: as §2
Homo sapiens [9] = organism: Homo sapiens; assay: Selectivity index, ratio of IC50 for recombinant full length C-terminal His/FLAG tagged human HDAC1 (1 to 482 residues) expressed in baculovirus infected sf21 insect cells using RHK-K(Ac)-AMC as substrate after 60 mins by fluorescence assay to IC50 for recombinant N-terminal GST-tagged human HDAC6 (1 to 1215 residues) expressed in baculovirus infected sf9 insect cells using RHK-K(Ac)-AMC as substrate after 90 mins by fluorescence assay
[10] = target: T1, Protein deacetylase HDAC6; assay: Inhibition of recombinant N-terminal GST-tagged human HDAC6 (1 to 1215 residues) expressed in baculovirus infected sf9 insect cells using RHK-K(Ac)-AMC as substrate after 90 mins by fluorescence assay
Homo sapiens [11] = organism: Homo sapiens; assay: Selectivity index, ratio of IC50 for recombinant full length human HDAC1 expressed in Escherichia coli cells using Fluor de Lys as substrate preincubated for 15 mins followed by substrate addition for 60 mins by fluorescence assay to IC50 for recombinant full length human HDAC6 expressed in baculovirus infected sf9 insect cells using Fluor de Lys as substrate preincubated for 15 mins followed by substrate addition for 60 mins by fluorescence assay

Histone deacetylase 1, sequence (Q13547 whole entry, the tested form may be a part): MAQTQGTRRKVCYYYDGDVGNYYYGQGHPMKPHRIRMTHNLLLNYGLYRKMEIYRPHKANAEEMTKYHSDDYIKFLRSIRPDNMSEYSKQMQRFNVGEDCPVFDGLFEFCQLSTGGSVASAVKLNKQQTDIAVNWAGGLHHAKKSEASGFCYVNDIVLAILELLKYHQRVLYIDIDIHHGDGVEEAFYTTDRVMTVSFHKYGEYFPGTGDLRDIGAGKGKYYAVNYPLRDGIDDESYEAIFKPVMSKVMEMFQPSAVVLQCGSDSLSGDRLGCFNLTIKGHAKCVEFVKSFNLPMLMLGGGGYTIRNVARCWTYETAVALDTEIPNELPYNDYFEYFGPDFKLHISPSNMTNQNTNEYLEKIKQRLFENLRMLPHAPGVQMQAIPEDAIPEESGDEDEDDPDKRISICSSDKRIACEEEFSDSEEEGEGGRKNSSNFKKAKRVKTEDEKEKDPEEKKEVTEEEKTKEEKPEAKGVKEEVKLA

| Structure (SMILES) | IC50 [1] | IC50 (Histone deacetylase 1) | Ratio IC50 (Homo sapiens [2]) | other results |
| --- | --- | --- | --- | --- |
| O=C(NO)c1cc(CCCCN2CCCc3cc(Cl)ccc32)on1 | 690 nM | 11200 nM | 16 |  |
| O=C(NCCc1cc(C(=O)NO)no1)c1cccc(-c2ccccc2)c1 |  |  | 85 |  |
| O=C(NO)c1ccc(CN(CCO)C(=O)Cc2ccccc2)cc1 |  |  |  | Ratio IC50 (Homo sapiens [3]): 36 |
| CCCCN(Cc1ccc(C(=O)NO)cc1)C(=O)Nc1ccccc1 [NEXTURASTAT A] |  |  |  | inhibition [4]: Active; Activity (T-24): Non-Toxic; Activity (PC-3): Non-Toxic; Activity 5637: Non-Toxic; Activity [5]: Non-Toxic; Activity [6]: Non-Toxic; Activity [7]: Non-Toxic; Activity [8]: Non-Toxic |
| Cc1nc2ccccc2n1Cc1ccc(C(=O)NO)cc1F |  |  |  | Ratio IC50 (Homo sapiens [9]): 11100; IC50 [10]: 0.81 nM |
| CN1CCc2c(c3ccccc3n2Cc2ccc(C(=O)NO)cc2)C1 [TUBASTATIN A] |  |  |  | Activity (T-24): Non-Toxic; Activity (PC-3): Non-Toxic; Activity 5637: Non-Toxic; Activity [5]: Non-Toxic; Activity [6]: Non-Toxic; Activity [7]: Non-Toxic; Activity [8]: Non-Toxic |
| O=C(NO)c1cc(CCCCn2ccc3cc(Cl)c(Cl)cc32)on1 | 4360 nM | > 30000 nM | > 7 |  |
| O=C(CCc1cc(C(=O)NO)no1)Nc1nc(-c2ccccc2)cs1 |  |  | 9.9 |  |
| CC(C)(C)OC(=O)Nc1ccc(-c2cc(C(=O)NCc3ccc(C(=O)NO)cc3)no2)cc1 |  |  | 1320 |  |
| O=C(NO)c1ccc(Cn2c3c(c4ccccc42)S(=O)(=O)CC3)cc1 |  |  |  | Ratio IC50 (Homo sapiens [11]): 1460 |

More lines, main results first:

| IC50 [1] | IC50 (Histone deacetylase 1) | Structure (SMILES) | Ratio IC50 (Homo sapiens [2]) | other results |
| --- | --- | --- | --- | --- |
| 190 nM | > 30000 nM | O=C(NCCc1cc(C(=O)NO)no1)c1ccccc1 | > 155 |  |
|  | 3.2 nM | CC(C)(C)OC(=O)Nc1ccc(-c2cc(C(=O)NCCCCCCC(=O)NO)no2)cc1 |  |  |
| 1990 nM | > 30000 nM | CC1(C)CCN(CCCCc2cc(C(=O)NO)no2)c2ccc(Cl)cc21 | > 15 |  |
|  | > 30000 nM | O=C(NO)c1cc(CCCCc2ccc(Cl)c(Cl)c2)on1 |  |  |
| 10 nM |  | O=C(NCCc1cc(C(=O)NO)no1)c1ccc2ccccc2c1 | 294 |  |
|  | > 30000 nM | O=C(NO)c1cc(CCCCN2c3ccc(Cl)cc3CCc3cc(Cl)ccc32)on1 | > 22 |  |
| 200 nM | > 30000 nM | O=C(NO)c1cc(CCCOc2ccc(Cl)c(Cl)c2)on1 | > 152 |  |
